Assays:
[1] = target: T1, Metabotropic glutamate receptor 1 (Homo sapiens, UniProt Q13255); assay: Positive allosteric modulation of human mGlu1 receptor by cell based calcium mobilization; type: functional
Summary of the method: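 Calcium mobilization assay at mGlu1; EC50 and % Glu Max taken as the average of three independent experiments, each run in triplicate.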
Target sequence in this assay (Q13255 whole entry): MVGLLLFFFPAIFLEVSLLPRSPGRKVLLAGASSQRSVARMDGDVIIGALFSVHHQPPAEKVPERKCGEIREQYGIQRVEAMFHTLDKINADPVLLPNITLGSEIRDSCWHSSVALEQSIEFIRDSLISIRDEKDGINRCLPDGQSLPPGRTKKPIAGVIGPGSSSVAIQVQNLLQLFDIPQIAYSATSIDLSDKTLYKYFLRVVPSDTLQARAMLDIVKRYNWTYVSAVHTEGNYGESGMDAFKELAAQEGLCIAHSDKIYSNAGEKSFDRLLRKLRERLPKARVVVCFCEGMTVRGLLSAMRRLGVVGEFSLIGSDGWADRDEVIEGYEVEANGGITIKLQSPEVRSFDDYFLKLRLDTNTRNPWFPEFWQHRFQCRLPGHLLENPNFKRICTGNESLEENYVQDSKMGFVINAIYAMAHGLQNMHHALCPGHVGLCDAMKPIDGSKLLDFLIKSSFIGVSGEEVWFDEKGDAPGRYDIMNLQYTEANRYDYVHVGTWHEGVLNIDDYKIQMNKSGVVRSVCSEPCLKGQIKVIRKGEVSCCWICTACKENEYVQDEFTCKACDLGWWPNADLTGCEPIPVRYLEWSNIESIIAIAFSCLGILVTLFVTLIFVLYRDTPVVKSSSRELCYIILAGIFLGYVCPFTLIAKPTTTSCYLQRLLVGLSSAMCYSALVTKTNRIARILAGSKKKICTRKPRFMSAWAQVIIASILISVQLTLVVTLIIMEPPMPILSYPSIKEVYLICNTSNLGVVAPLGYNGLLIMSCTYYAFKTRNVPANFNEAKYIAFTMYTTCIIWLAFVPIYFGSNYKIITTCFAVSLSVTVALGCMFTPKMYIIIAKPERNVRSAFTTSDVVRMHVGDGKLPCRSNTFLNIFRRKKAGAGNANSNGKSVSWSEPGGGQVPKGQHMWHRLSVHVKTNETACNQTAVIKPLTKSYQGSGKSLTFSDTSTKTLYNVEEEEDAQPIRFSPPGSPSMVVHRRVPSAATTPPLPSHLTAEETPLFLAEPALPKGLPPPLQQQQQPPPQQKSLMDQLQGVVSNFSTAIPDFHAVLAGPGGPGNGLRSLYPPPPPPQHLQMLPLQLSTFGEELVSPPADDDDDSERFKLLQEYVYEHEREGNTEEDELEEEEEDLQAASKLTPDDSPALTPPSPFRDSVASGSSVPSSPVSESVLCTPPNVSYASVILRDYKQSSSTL

[2] = target: T1, Metabotropic glutamate receptor 1; assay: Positive allosteric modulation of human mGlu1 receptor at 10 uM by cell based calcium mobilization relative to glutamate; type: functional
Summary of the method: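 Calcium mobilization assay at mGlu1, tested at a single point of 10 μM; response given as % Glu Max.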
Target sequence in this assay (Q13255 19-1194 limits assumed): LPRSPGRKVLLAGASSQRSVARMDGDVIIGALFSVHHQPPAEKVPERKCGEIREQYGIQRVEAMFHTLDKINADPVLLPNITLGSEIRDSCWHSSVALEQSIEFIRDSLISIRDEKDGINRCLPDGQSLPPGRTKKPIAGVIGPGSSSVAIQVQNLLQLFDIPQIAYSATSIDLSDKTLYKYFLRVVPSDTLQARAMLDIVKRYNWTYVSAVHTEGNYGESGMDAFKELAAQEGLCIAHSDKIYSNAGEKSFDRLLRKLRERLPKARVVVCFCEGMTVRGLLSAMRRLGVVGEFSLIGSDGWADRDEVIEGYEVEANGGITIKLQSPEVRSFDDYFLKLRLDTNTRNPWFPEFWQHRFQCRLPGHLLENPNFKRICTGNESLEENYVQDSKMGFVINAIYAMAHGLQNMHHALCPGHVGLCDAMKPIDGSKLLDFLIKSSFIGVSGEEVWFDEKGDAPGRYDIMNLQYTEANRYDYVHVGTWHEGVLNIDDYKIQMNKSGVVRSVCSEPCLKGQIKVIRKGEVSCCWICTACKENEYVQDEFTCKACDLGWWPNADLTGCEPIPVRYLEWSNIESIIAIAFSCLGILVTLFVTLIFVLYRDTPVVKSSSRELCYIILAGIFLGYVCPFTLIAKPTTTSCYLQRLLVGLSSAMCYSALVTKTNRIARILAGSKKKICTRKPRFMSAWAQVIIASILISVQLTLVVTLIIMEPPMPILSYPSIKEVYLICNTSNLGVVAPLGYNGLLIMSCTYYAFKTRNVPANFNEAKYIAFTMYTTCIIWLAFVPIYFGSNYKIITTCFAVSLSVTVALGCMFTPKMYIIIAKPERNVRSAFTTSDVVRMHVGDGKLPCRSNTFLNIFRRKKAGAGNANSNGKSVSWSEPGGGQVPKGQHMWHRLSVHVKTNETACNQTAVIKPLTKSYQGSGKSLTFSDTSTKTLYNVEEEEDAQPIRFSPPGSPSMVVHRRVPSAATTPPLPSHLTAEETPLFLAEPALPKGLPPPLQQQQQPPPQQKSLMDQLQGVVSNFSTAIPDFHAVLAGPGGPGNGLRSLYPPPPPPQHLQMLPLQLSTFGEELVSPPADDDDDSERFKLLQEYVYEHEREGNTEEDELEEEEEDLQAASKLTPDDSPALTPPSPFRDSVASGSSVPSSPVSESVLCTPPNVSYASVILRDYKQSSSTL

[3] = target: T2, Metabotropic glutamate receptor 4 (Homo sapiens, UniProt Q14833); assay: Positive allosteric modulation of human mGlu4 receptor by cell based calcium mobilization; type: functional
T2 sequence (Q14833 whole entry): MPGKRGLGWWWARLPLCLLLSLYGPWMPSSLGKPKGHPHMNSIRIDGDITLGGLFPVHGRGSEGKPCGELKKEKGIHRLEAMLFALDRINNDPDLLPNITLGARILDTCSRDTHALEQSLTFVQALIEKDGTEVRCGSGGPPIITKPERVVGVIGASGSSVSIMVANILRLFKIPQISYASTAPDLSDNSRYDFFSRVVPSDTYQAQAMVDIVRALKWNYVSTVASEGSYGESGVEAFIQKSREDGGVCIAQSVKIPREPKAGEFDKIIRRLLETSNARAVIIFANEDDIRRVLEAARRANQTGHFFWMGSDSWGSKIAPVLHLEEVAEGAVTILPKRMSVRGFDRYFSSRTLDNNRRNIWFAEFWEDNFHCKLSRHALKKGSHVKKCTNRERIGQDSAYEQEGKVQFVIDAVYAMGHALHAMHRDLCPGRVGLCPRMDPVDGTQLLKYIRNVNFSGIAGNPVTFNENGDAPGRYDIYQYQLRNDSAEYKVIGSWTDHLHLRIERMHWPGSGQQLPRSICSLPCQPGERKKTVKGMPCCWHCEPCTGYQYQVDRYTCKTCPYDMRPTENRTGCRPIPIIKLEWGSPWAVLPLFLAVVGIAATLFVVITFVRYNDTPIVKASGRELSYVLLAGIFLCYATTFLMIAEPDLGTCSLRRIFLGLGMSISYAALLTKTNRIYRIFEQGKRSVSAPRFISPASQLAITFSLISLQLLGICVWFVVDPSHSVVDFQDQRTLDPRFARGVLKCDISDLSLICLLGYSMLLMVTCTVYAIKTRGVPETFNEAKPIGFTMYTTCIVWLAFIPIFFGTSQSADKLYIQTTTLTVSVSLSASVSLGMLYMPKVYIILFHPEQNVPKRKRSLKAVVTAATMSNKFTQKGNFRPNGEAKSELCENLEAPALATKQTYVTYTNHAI

[4] = target: T2, Metabotropic glutamate receptor 4; assay: Positive allosteric modulation of human mGlu4 receptor assessed as glutamate-induced calcium mobilization at 10 uM by cell based assay relative to PHCCC; type: functional
Homo sapiens = species: Homo sapiens; assay: Selectivity ratio of EC50 for human mGlu4 receptor to EC50 for human mGlu1 receptor

Row | Compound | EC50 ([1]; read-out: EC50) | %max [2] | EC50 ([1]; read-out: pEC50 (converted)) | EC50 [3] | %max [4] | Ratio EC50 (Homo sapiens)
1 | Cc1ccsc1C(=O)Nc1ccc(N2C(=O)c3ccccc3C2=O)c(Cl)c1 | 1.89 µM | 105% | – | – | – | –
2 | Cn1cccc1C(=O)Nc1ccc(N2C(=O)c3ccccc3C2=O)c(Cl)c1 | 5.26 µM | 95% | – | – | – | –
3 | Cc1ccc2c(c1)C(=O)N(c1ccc(NC(=O)c3ncoc3C)c(F)c1)C2=O | – | 14% | – | – | – | –
4 | Cc1ncsc1C(=O)Nc1ccc(N2C(=O)c3ccccc3C2=O)c(Cl)c1 | > 10 µM | – | – | – | – | –
5 | Cc1ccc2c(c1)C(=O)N(c1ccc(NC(=O)c3ncsc3C)c(F)c1)C2=O | – | 36% | – | – | – | –
6 | CN1CCC[C@H]1C(=O)Nc1ccc(N2C(=O)c3ccccc3C2=O)c(Cl)c1 | > 10 µM | – | – | – | – | –
7 | Cc1ocnc1C(=O)Nc1ccc(N2C(=O)c3cccc(F)c3C2=O)cc1F | – | 36% | – | – | – | –
8 | Cc1ocnc1C(=O)Nc1ccc(N2C(=O)c3ccc(Cl)cc3C2=O)cc1F | – | 25% | – | – | – | –
9 | Cc1scnc1C(=O)Nc1ccc(N2C(=O)c3ccccc3C2=O)c(Cl)c1 | 0.056 µM | 96% | 0.0589 µM | – | – | –
10 | Cc1ocnc1C(=O)Nc1ccc(N2C(=O)c3ccc(Cl)cc3C2=O)c(Cl)c1 | 0.054 µM | 104% | – | 0.405 µM | 67% | 7.4
11 | Cn1ccnc1C(=O)Nc1ccc(N2C(=O)c3cccc(F)c3C2=O)c(Cl)c1 | > 10 µM | 43% | – | 1.09 µM | 42% | –
12 | Cc1scnc1C(=O)Nc1ccc(N2C(=O)c3cccnc3C2=O)cc1F | – | 42% | – | – | – | –
13 | Cc1scnc1C(=O)Nc1ccc(N2C(=O)c3cccc(F)c3C2=O)c(Cl)c1 | 0.187 µM | 111% | – | 0.474 µM | 52% | 2.5
14 | Cc1cccc2c1C(=O)N(c1ccc(NC(=O)c3ncoc3C)c(F)c1)C2=O | – | 20% | – | – | – | –
15 | Cc1ncoc1C(=O)Nc1ccc(N2C(=O)c3ccccc3C2=O)c(Cl)c1 | > 10 µM | – | – | – | – | –
16 | Cc1cccc2c1C(=O)N(c1ccc(NC(=O)c3ncoc3C)cc1Cl)C2=O | 0.469 µM | 91% | 0.479 µM | 0.519 µM | 39% | 0.9
17 | Cc1ocnc1C(=O)Nc1ccc(N2C(=O)c3cccnc3C2=O)cc1F | – | 9% | – | – | – | –
18 | Cc1ccc2c(c1)C(=O)N(c1ccc(NC(=O)c3[nH]ncc3C)cc1Cl)C2=O | 0.557 µM | 106% | – | 2.75 µM | 133% | 4.9
19 | Cc1cccc2c1C(=O)N(c1ccc(NC(=O)c3ncsc3C)cc1Cl)C2=O | 0.232 µM | 104% | – | 1.41 µM | 75% | 6.1
20 | Cc1scnc1C(=O)Nc1ccc(N2C(=O)c3ccc(F)cc3C2=O)c(Cl)c1 | 0.063 µM | 98% | – | 0.306 µM | 52% | 4.9
21 | Cn1ccnc1C(=O)Nc1ccc(N2C(=O)c3ccc(Cl)cc3C2=O)c(Cl)c1 | 0.265 µM | 103% | – | 1.57 µM | 145% | 5.9
22 | Cc1scnc1C(=O)Nc1ccc(N2C(=O)c3cccc(Cl)c3C2=O)c(Cl)c1 | 1.37 µM | 121% | – | > 10 µM | 59% | –
23 | Cn1ccnc1C(=O)Nc1ccc(N2C(=O)c3ccccc3C2=O)c(Cl)c1 | 0.374 µM | 59% | 0.355 µM | – | – | –
24 | Cn1ccnc1C(=O)Nc1ccc(N2C(=O)c3cccnc3C2=O)c(Cl)c1 | > 10 µM | 44% | – | > 10 µM | – | –
25 | Cc1cn[nH]c1C(=O)Nc1ccc(N2C(=O)c3ccccc3C2=O)c(Cl)c1 | 1.24 µM | 107% | – | – | – | –
26 | Cc1ccc2c(c1)C(=O)N(c1ccc(NC(=O)c3ncoc3C)cc1Cl)C2=O | 0.041 µM | 98% | – | 0.198 µM | 75% | 4.8
27 | Cc1ccc2c(c1)C(=O)N(c1ccc(NC(=O)c3ncsc3C)cc1Cl)C2=O | 0.022 µM | 86% | – | 1.12 µM | 161% | 51.1

Row | Compound | EC50 ([1]; read-out: EC50) | %max [2] | EC50 ([1]; read-out: pEC50 (converted)) | EC50 [3] | %max [4] | Ratio EC50 (Homo sapiens)
28 | Cc1cccc2c1C(=O)N(c1ccc(NC(=O)c3ncsc3C)c(F)c1)C2=O | – | 17% | – | – | – | –
29 | Cc1cc[nH]c1C(=O)Nc1ccc(N2C(=O)c3ccccc3C2=O)c(Cl)c1 | 3.42 µM | 95% | 3.47 µM | – | – | –
30 | Cc1ocnc1C(=O)Nc1ccc(N2C(=O)c3ccccc3C2=O)c(Cl)c1 | 1.47 µM | 100% | – | – | – | –
31 | Cc1scnc1C(=O)Nc1ccc(N2C(=O)c3cccnc3C2=O)c(Cl)c1 | 0.191 µM | 98% | – | > 10 µM | – | –
32 | Cc1scnc1C(=O)Nc1ccc(N2C(=O)c3cccc(F)c3C2=O)cc1F | – | 43% | – | – | – | –
33 | Cc1ocnc1C(=O)Nc1ccc(N2C(=O)c3ccc(F)cc3C2=O)cc1F | – | 16% | – | – | – | –
34 | Cn1ccnc1C(=O)Nc1ccc(N2C(=O)c3ccc(F)cc3C2=O)c(Cl)c1 | 0.673 µM | 87% | – | 1.07 µM | 63% | 1.5
35 | Cn1ccnc1C(=O)Nc1ccc(N2C(=O)c3cccc(Cl)c3C2=O)c(Cl)c1 | > 10 µM | 30% | – | > 10 µM | 30% | –
36 | Cc1ocnc1C(=O)Nc1ccc(N2C(=O)c3cccc(Cl)c3C2=O)cc1F | – | 27% | – | – | – | –
37 | Cc1scnc1C(=O)Nc1ccc(N2C(=O)c3ccc(F)cc3C2=O)cc1F | – | 45% | – | – | – | –
38 | Cc1ocnc1C(=O)Nc1ccc(N2C(=O)c3cccc(Cl)c3C2=O)c(Cl)c1 | 1.29 µM | 112% | 1.32 µM | 0.983 µM | 24% | 0.7
39 | Cc1ocnc1C(=O)Nc1ccc(N2C(=O)c3ccc(F)cc3C2=O)c(Cl)c1 | 0.141 µM | 93% | – | 0.642 µM | 36% | 4.6
40 | Cc1cn[nH]c1C(=O)Nc1ccc(N2C(=O)c3cccc(F)c3C2=O)c(Cl)c1 | 0.599 µM | 83% | 0.0224 µM | > 10 µM | – | –
41 | Cc1cccc2c1C(=O)N(c1ccc(NC(=O)c3nccn3C)cc1Cl)C2=O | > 10 µM | 30% | – | 0.506 µM | 32% | –
42 | CN1CCC[C@@H]1C(=O)Nc1ccc(N2C(=O)c3ccccc3C2=O)c(Cl)c1 | > 10 µM | – | – | – | – | –
43 | Cc1cn[nH]c1C(=O)Nc1ccc(N2C(=O)c3ccc(Cl)cc3C2=O)c(Cl)c1 | 0.855 µM | 113% | – | 3.38 µM | 117% | 3.9
44 | Cc1scnc1C(=O)Nc1ccc(N2C(=O)c3cccc(Cl)c3C2=O)cc1F | – | 22% | – | – | – | –
45 | Cc1cn[nH]c1C(=O)Nc1ccc(N2C(=O)c3cccc(C)c3C2=O)c(Cl)c1 | 4.94 µM | 110% | – | > 10 µM | – | –
46 | Cc1scnc1C(=O)Nc1ccc(N2C(=O)c3ccc(Cl)cc3C2=O)cc1F | – | 40% | – | – | – | –
47 | Cc1ocnc1C(=O)Nc1ccc(N2C(=O)c3cccc(F)c3C2=O)c(Cl)c1 | 0.241 µM | 98% | 1.7 µM | > 10 µM | – | 1.7
48 | Cc1scnc1C(=O)Nc1ccc(N2C(=O)c3ccccc3C2=O)cc1F | – | 45% | – | – | – | –
49 | Cc1cn[nH]c1C(=O)Nc1ccc(N2C(=O)c3cccc(Cl)c3C2=O)c(Cl)c1 | > 10 µM | 94% | – | > 10 µM | – | –
50 | Cc1sccc1C(=O)Nc1ccc(N2C(=O)c3ccccc3C2=O)c(Cl)c1 | 1.51 µM | 105% | – | – | – | –
51 | Cc1cn[nH]c1C(=O)Nc1ccc(N2C(=O)c3cccnc3C2=O)c(Cl)c1 | > 10 µM | 37% | – | > 10 µM | 27% | –
52 | Cc1ocnc1C(=O)Nc1ccc(N2C(=O)c3ccccc3C2=O)cc1F | – | 18% | – | – | – | –
53 | Cc1[nH]ccc1C(=O)Nc1ccc(N2C(=O)c3ccccc3C2=O)c(Cl)c1 | > 10 µM | – | – | – | – | –

— ChEMBL document CHEMBL3758107, “Lead optimization of the VU0486321 series of mGlu(1) PAMs. Part 2: SAR of alternative 3-methyl heterocycles and progress towards an in vivo tool” (Bioorg Med Chem Lett, 2016)
